Only some compounds are listed: those with a hit (about 4.3% of all), similar ones and a draw of the others.
UBC13 polyUb: human UBC13 polyubiquitination inhibition; P61088; UBC13 polyubiquitin chain formation, TR-FRET; inhibition, % at 20 µM; 330,000 compounds, 0.47% hits; AID 485273; in the data active = inhibition above about 45%, passing the limit was not always enough
PREPL inh: inhibits the human prolyl oligopeptidase-like enzyme; recombinant PREPL, fluorescence polarization activity-based probe; AID 2751; inhibition, % at 5.96 µM; 320,000 compounds, 0.68% hits; Q4J6C6; in the data active = inhibition above about 43%;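 note: 0% = enzyme with DMSO and 100% = wells lacking enzyme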
SUMO HTRF inh: inhibitors of human SUMOylation (UBC9) | inhibition, % at 35 µM | AID 2006 | 290,000 compounds, 0.36% hits | P63279 | HTRF SUMOylation assay, SAE1/SAE2 + UBC9, in vitro; in the data active = inhibition above about 50%, passing the limit was not always enough
Target sequence (P63279 whole entry, looked up): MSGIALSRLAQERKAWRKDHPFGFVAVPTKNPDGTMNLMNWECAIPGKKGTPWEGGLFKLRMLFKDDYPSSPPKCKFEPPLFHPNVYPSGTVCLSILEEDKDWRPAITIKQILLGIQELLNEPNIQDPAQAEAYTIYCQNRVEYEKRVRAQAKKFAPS
RBBP9 inhibitor: inhibitors of human serine hydrolase RBBP9. inhibition, % at 7.94 µM. recombinant RBBP9, FP-Rh probe fluorescence polarization. AID 1515. O75884. 220,000 compounds, 0.2% hits;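 active = inhibition above the campaign mean of all tested compounds plus 3 SD, cut at about 14% in these data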;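 note: plate controls were DMSO wells with RBBP9 for no effect and wells lacking RBBP9 protein for full effect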
Target sequence (O75884 whole entry, looked up): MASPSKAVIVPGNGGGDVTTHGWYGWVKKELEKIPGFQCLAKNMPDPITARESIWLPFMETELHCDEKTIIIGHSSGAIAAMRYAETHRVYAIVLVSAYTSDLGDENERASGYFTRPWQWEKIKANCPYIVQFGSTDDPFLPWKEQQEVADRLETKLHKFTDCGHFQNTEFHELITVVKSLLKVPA
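Controls: DMSO-treated enzyme wells and wells lacking RBBP9 | Material: RBBP9 protein | Technique: Fluorescence polarization | Replication: Single well per compound, no replicates | Buffer or medium: Tris-NaCl-Pluronic buffer, pH 8.0 | Timing: 30 min compound preincubation, 45 min probe labeling, 25 °C | Read-out basis: Percent inhibition from mP, scaled between DMSO and no-protein wells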
ALR H2O2 inh: human ALR oxidase inhibition via reduced H2O2 | P55789 | purified ALR, DTT oxidation, H2O2 HRP-luminol luminescence | inhibition, % (test concentration not listed) | 290,000 compounds, 3.8% hits | AID 485317;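 active = mean replicate inhibition above about 79%, with every replicate also reaching it, limit read from the data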
Target sequence (P55789 whole entry, looked up): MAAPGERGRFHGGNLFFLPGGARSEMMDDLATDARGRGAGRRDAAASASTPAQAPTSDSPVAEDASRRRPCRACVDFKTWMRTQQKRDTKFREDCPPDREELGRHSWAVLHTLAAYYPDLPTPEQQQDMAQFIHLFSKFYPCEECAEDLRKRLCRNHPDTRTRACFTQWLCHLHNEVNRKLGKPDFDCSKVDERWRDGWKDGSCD
Rin1-Abl PPI inh: inhibitors of human Rin1-Abl protein interaction. P00519+Q13671. TR-FRET Rin1/Abl binding, biochemical. inhibition, % at 7.35 µM. 360,000 compounds, 0.4% hits; in the data active = inhibition above about 5%, passing the limit was not always enough
Rin1 Abl conf: confirmation of inhibitors of human Rin1-Abl interaction; shares compounds with Rin1-Abl PPI inh; TR-FRET Rin1-Abl binding, purified proteins; inhibition, % at 7.35 µM; 1,300 compounds, 49% hits
GFP quench: counter-screen for Rin1-Abl inhibitors: GFP fluorescence quenchers; shares compounds with Rin1-Abl PPI inh; inhibitors/quenchers counterscreen; inhibition, % at 6.75 µM; 1,300 compounds, 8.5% hits;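 note: ABL1-eGFP fusion protein alone without its partner RIN1-SBP; 0% = protein with vehicle and 100% = wells lacking protein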
GFP quench dose: GFP fluorescence interference dose response; shares compounds with Rin1-Abl PPI inh; GFP fluorescence interference/quenching counterscreen; IC50, µM; 230 tested, under 10 active; AID 602182; call rule not given here;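 note: ABL1-eGFP fusion protein alone without its RIN1 binding partner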
Starred values were filed as active, the others as inactive; / = not tested or not shown. Cut-off read from the data, not from the text of the source, unless noted: active = inhibition above about 6.5%; inactive = the rest.

SMILES | UBC13 polyUb | PREPL inh | SUMO HTRF inh | RBBP9 inhibitor | ALR H2O2 inh | Rin1-Abl PPI inh | Rin1 Abl conf | GFP quench | others
Cn1c(SCC(=O)NCc2ccccc2)nnc1-c1ccc(NC(=O)CCc2ccccc2)cc1 | 3 | 7 | 16 | -1 | 0 | -1 | / | /
Cc1noc(NS(=O)(=O)c2ccc(NS(=O)(=O)c3ccc(Cl)cc3)cc2)c1C | 10 | 5 | / | / | 5 | 0 | / | /
CCOc1ccc(OCCN2C(=O)c3ccccc3C2=O)cc1 | 14 | 0 | 5 | / | -2 | 0 | / | /
COC(=O)C1=C[C@@H](C(=O)OC)[C@@H]2C3=C(C(=O)C2(C)C)[C@H](c2ccccc2)[C@@H]2C(=O)N(C)C(=O)[C@@H]2[C@@H]3C1 | -16 | 8 | / | / | 0 | 19* | 17* | -1
CCOc1ccc2[nH]c3ncccc3c(=O)c2c1 | -3 | 11 | 25 | / | -17 | -7 | / | /
COC(=O)C1=C(C)N(C)C(=O)NC1c1cc2c(cc1[N+](=O)[O-])OCO2 (centres undefined) | -7 | 13 | 66* | -2 | 4 | 15* | 11* | 2
COC1=CC(=O)c2nc(Cl)ccc2C1=O | / | / | / | / | / | 13 | / | /
O=C(N/N=C\c1ccc(F)cc1)c1ccc(F)cc1 | 11 | 2 | 0 | -3 | 0 | -1 | / | /
COC(=O)C1CCN(C(=O)COC(=O)Cc2c[nH]c3ccccc23)CC1 | -2 | 11 | -3 | -5 | -3 | 5.2* | 0 | -4
CCCCSc1nnc(-c2ccc(NC(=O)CCc3ccccc3)cc2)n1C | 2 | -8 | 24 | -1 | -3 | 6.2* | 9.0* | 1
O=C(Nn1cnc2ccccc2c1=O)c1ccc(Br)cc1 | 14 | 6 | 8 | / | / | 13* | -1 | -1
CC1CCCN(C(=O)COC(=O)Cc2c[nH]c3ccccc23)C1 (centres undefined) | 1 | 15 | / | / | 1 | 2 | / | /
CCCCCN(C(=O)CCC(=O)OCc1cc(C)ccc1C)c1c(N)n(CCCC)c(=O)[nH]c1=O | -6 | 5 | / | / | -3 | 2 | / | /
CC(=O)NCC1(c2ccccc2)CCN(CCCC(=O)c2ccc(F)cc2)CC1 | / | / | / | / | / | 14* | 15* | -1
COc1ccc(OCC(=O)OCCN2C(=O)c3ccccc3C2=O)cc1 | 6 | 7 | 34 | -6 | -1 | 10* | -1 | 1
CC(=O)NCC1(c2ccccc2)CCN(CC2COc3ccccc3O2)CC1 (centres undefined) | / | / | / | / | / | 6 | / | /
O=c1cc(CO)oc(CN2CCN(CCO)CC2)c1O | 12 | -4 | 7 | -3 | 71 | 6.5* | -2 | 1
COc1ccccc1CN1C[C@@H]2C[C@@H](c3ccc(C)cc3)N3CCC[C@@]23C1=O | -2 | -4 | -10 | -12 | -2 | 0 | / | /
CCOc1ccc2nc(NC(=O)C3CCN(C(=O)c4ccco4)CC3)sc2c1 | 4 | -3 | 21 | / | / | 8.0* | 3 | -3
CCOc1ccc2c(ccc(/C=C/c3cc(C)c4cccnc4c3O)[n+]2C)c1 | / | / | / | / | / | 40* | 56* | 59*
CN(C)c1ccc(C=c2c3cc([N+](=O)[O-])ccc3n3c2cc(-c2ccccc2)[n+]3C)cc1 | / | / | / | / | / | 37* | 4 | 35*
COC1=CC(=O)c2c(ccc3ncnc(N)c23)C1=O | / | / | / | / | / | 17* | 31* | 3 | GFP quench dose=>67
CC(C)(C)c1ccc(OCc2ccc(C(=O)N/N=C/c3ccc(O)c(O)c3)cc2)cc1 | -4 | 24 | -30 | -8 | / | 8.2* | 8.8* | 2
Cc1ccc2c(CC(=O)NCC3(N4CCOCC4)CCCCC3)coc2c1C | 3 | 40 | / | / | -21 | -1 | / | /
CC(=O)c1sc(Nc2ccc(Oc3ccccc3)cc2)nc1C | / | / | / | / | / | -3 | / | /
SMILES | UBC13 polyUb | PREPL inh | SUMO HTRF inh | RBBP9 inhibitor | ALR H2O2 inh | Rin1-Abl PPI inh | Rin1 Abl conf | GFP quench | others
CN(C)C(=O)CCc1ccc2c3c([nH]c2c1)[C@]1(C)[C@@H](C(=O)N2CCOCC2)C[C@H](CC(=O)NCCC2=CCCCC2)C(=O)N1CC3 | / | / | / | / | / | -5 | / | /
O=C(CCn1c(=O)oc2ccccc21)NC1=NCCS1 | 1 | 10 | -47 | -7 | -2 | 10.0* | -2 | 0
CCOc1ccc(NC(=O)Nc2ccc3c(c2)nc(C)n3C)cc1 | 2 | 9 | 7 | -7 | -5 | 5.7* | 11* | 2
COC(=O)CN1C(=O)[C@@H]2[C@H](C1=O)[C@@H]1CC(C(=O)OC)=C[C@@H](C(=O)OC)[C@@H]3C1=C(C(=O)[C@]3(C)NC(=O)c1ccccc1)[C@@H]2C | 0 | 8 | / | / | 41 | 1 | / | /
COc1cc(C=c2c3ccccc3n3c2cc(-c2ccccc2)[n+]3C)cc(OC)c1OC | / | / | / | / | / | 14* | -4 | 3
O=C(CCN1C(=O)/C(=C/c2ccco2)SC1=S)Nc1ccc(C(=O)O)c(O)c1 | -2 | 5 | / | / | / | 7 | / | /
O=S1(=O)CC(N2CCN(CCO)CC2)CN1C1CCCCC1 (centres undefined) | / | / | / | / | / | 5 | / | /
CC(=O)Nc1ccc(C(=O)N/N=C/c2ccc(F)cc2)cc1 | -5 | 4 | 27 | -2 | -3 | 10* | 3 | -1
O=C(CCN1C(=O)/C(=C\c2ccco2)SC1=S)Nc1ccc(C(=O)O)c(O)c1 | -17 | 0 | / | / | / | 10* | 0 | 7.3*
O=C1CC=Nc2ccc([N+](=O)[O-])cc21 | / | / | / | / | / | 15* | -2 | -1
COc1ccc(CC(=O)OCC(=O)NC(=O)Nc2ccccc2F)cc1 | 8 | 10 | / | / | / | 8.9* | 0 | -1
O=C(CSc1ncccn1)NCC1CCCO1 (centres undefined) | 2 | 0 | 11 | / | / | 0 | / | /
COc1ccccc1CN1C[C@@H]2C[C@@H](c3ccc4nsnc4c3)N3CCC[C@@]23C1=O | -5 | 0 | 5 | 3 | / | 22* | 25* | 0 | GFP quench dose=>68
CC(=O)Nc1ccc(NC(=O)CCn2c(=O)oc3ccccc32)cc1 | 3 | -11 | 3 | / | -4 | 1 | / | /
CS/C(=N\S(=O)(=O)c1cccs1)Nc1ccc(F)c(Cl)c1 | -4 | 0 | 24 | -7 | 0 | 5.0* | -3 | 1
CCCN(C(=O)C1CCCN(c2ncnc3c2nc2n3CCCCC2)C1)c1ccc(F)cc1 (centres undefined) | 1 | 7 | 4 | / | -4 | 8.5* | -2 | -1
COc1cc(Br)c(C(=O)c2nccc3cc(OC)c(OC)cc23)cc1OC | -104 | 26 | / | / | -154 | 6.0* | 3 | 0
Cc1ccc(NC(=O)Nc2ccc3c(c2)nc(C)n3C)cc1C | 3 | 26 | 15 | -1 | 1 | / | / | /
Cc1cccc(N2CCN(Cc3oc(CO)cc(=O)c3O)CC2)c1C | 6 | 8 | 3 | -6 | 33 | 0 | / | /

Source: PubChem (several laboratories)
